Experimental data reported in ChEMBL document CHEMBL1255440, “An antimicrobial peptide that targets DNA repair intermediates in vitro inhibits Salmonella growth within murine macrophages” (Antimicrob Agents Chemother, 2010).

Tests used:
J774.A1 [1] = assay: Drug uptake in mouse J774A1 cells assessed as dimer to monomer peptide ratio at 100 uM after 24 hrs at 37 degC by HPLC analysis; type: ADME, cell-based; conditions: j774.a1, 24 h
Summary of the method: (§1)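 J774A.1 cells were incubated with unlabeled peptide for 5 or 24 h at 37°C or 4°C, washed in ice-cold PBS and lysed with NP-40 buffer. Lysates were run on reverse-phase HPLC with an acetonitrile/0.1% TFA gradient and A280 fractions. Monomer (~17.5 min) and dimer (~17.75 min) peak areas were compared against a standard curve. Intracellular mM was calculated using 300,000 cells and 1 pl/cell, with concentration expressed as monomer mass.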

J774.A1 [2] = assay: Drug uptake in mouse J774A1 cells assessed as dimer to monomer peptide ratio at 50 uM after 5 hrs at 37 degC by HPLC analysis; type: ADME, cell-based; conditions: j774.a1, 5 h; summary of the method: as §1
[3] = Cytotoxicity against mouse J774A1 cells assessed as reduction in metabolic activity at 100 uM after 24 hrs by MTT assay; type: ADME, cell-based, J774.A1; conditions: read-out: INH
Summary of the method: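 Cells seeded at 40,000/well in 96-well plates, overnight 37°C 5% CO2, then treated 24 h in fresh DMEM. MTT (4 mg/ml stock in PBS) added for up to 3 h. Formazan solubilized overnight at 37°C in SDS/dimethylformamide/acid lysis buffer, OD read at 575 nm. Paired t tests.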

Salmonella typhimurium [4] = assay: Antibacterial activity against 10 MOI Salmonella enterica subsp. enterica serovar Typhimurium G785 transfected with SOS-inducible beta-galactosidase reporter infected in mouse J774A1 cells assessed as bacterial number at 100 uM after 24 hrs postinfection; type: functional, J774.A1
Summary of the method: (§2)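 J774A.1 cells infected at MOI 10 with sulA promoter-lacZ reporter strain G785 using the gentamicin-protection protocol, treated with peptide (DMSO vehicle controls) plus 15 μg/ml gentamicin for 4 or 24 h. Released bacteria were plated for colony counts in parallel, and were incubated with 33 μM C12FDG (with 0.2 mM EDTA) in LB for 2 h at 37°C. Flow cytometry gave % fluorescein-positive among LPS-antibody-positive particles; Wilcoxon exact test.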

[5] = Cytotoxicity against mouse peritoneal macrophages assessed as live cells at 150 uM by calcein AM assay; type: cell-based, Peritoneal macrophage cell; conditions: read-out: Activity
Summary of the method: (§3)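 Cells seeded at 300,000/well and allowed to adhere, then given fresh DMEM with or without peptide for 24 h. Cells trypsinized, stained with a mammalian Live/Dead viability/cytotoxicity kit and analyzed by flow cytometry. Wilcoxon exact test.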

J774.A1 [6] = assay: Drug uptake in mouse J774A1 cells at 0.5 uM after 5 mins by confocal laser microscopy; type: ADME, cell-based; conditions: j774.a1, 5 min
Summary of the method: (§4)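 Cells were seeded at 200,000 per chamber-slide well and left to adhere overnight at 37°C. They were then exposed in DMEM to peptide carrying an N-terminal rhodamine label, at 37°C or, where stated, 4°C. Cells were washed three times in PBS, fixed in 4% paraformaldehyde for 30 min, and mounted in antifade. Optical slices near the cell centre were imaged by confocal laser microscopy.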

J774.A1 [7] = assay: Drug uptake in mouse J774A1 cells assessed as dimer to monomer peptide ratio at 150 uM after 5 hrs at 37 degC by HPLC analysis; type: ADME, cell-based; conditions: j774.a1, 5 h; summary of the method: as §1
Salmonella typhimurium [8] = assay: Antibacterial activity against 1 MOI Salmonella enterica subsp. enterica serovar Typhimurium infected in mouse peritoneal macrophages assessed as reduction in bacterial growth after 24 hrs; type: functional, organism-based
Summary of the method: (§5)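 J774A.1 cells or thioglycolate-elicited BALB/c peritoneal macrophages seeded at 200,000/well, overnight 37°C 5% CO2; infected with GFP strain SDT1416, 1 h invasion, washed, 1 h in DMEM with 15 μg/ml gentamicin. Then fresh DMEM plus 15 μg/ml gentamicin with or without peptide (DMSO vehicle) for 24 h at 37°C; macrophages lysed with 1% Triton X-100, plated on LB agar for CFU.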

J774.A1 [9] = assay: Drug uptake in mouse J774A1 cells assessed as total peptide concentration at 50 uM after 24 hrs at 37 degC by HPLC analysis; type: ADME, cell-based; conditions: j774.a1, 24 h
Summary of the method: (§6)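 J774A.1 cells were seeded at 300,000 per well and allowed to adhere for 24 h at 37°C in 5% CO2. Medium was replaced with DMEM containing unlabeled peptide, and cells were held at 37°C or 4°C. After three washes in ice-cold PBS, cells were lysed in NP-40 buffer and debris spun out. Reverse-phase HPLC was read at 280 nm. Peaks at 17.5 and 17.75 min were integrated against a standard curve. Intracellular mM was calculated from 300,000 cells at 1 pl each, using monomer mass.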

Salmonella typhimurium [10] = assay: Antibacterial activity against 10 MOI Salmonella enterica subsp. enterica serovar Typhimurium G785 transfected with SOS-inducible beta-galactosidase reporter infected in mouse J774A1 cells assessed as SOS induction at 100 uM after 24 hrs postinfection; type: functional, J774.A1; summary of the method: as §2
J774.A1 [11] = assay: Cytotoxicity against mouse J774A1 cells assessed as dead cells at 50 uM by propidium iodide assay; type: cell-based; conditions: j774.a1, 50 µM; summary of the method: as §3
[12] = Cytotoxicity against mouse peritoneal macrophages assessed as dead cells at 50 uM by propidium iodide assay; type: cell-based; conditions: peritoneal macrophage cell; summary of the method: as §3
[13] = Drug uptake in mouse peritoneal macrophages assessed as total peptide concentration at 100 uM after 24 hrs at 37 degC by HPLC analysis; type: ADME, cell-based; conditions: peritoneal macrophage cell
Summary of the method: (§7)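 Macrophages were elicited in 8–12-week-old female BALB/c mice with 4% thioglycolate i.p. and harvested by lavage 4 days later. Cells were seeded at 300,000 per well for 24 h, then given unlabeled peptide in DMEM for 24 h at 37°C. Lysates were run on reverse-phase HPLC at A280. Monomer (17.5 min) and dimer (17.75 min) peak areas were compared with a standard curve. Concentration assumed 1 pl per cell; values are means of three determinations.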

Salmonella typhimurium [14] = assay: Antibacterial activity against 1 MOI Salmonella enterica subsp. enterica serovar Typhimurium infected in mouse peritoneal macrophages assessed as reduction in bacterial growth at 150 uM after 24 hrs relative to DMEM control; type: functional; set-up: scale not given: the % may be the effect or the level left; summary of the method: as §5
J774.A1 [15] = assay: Drug uptake in mouse J774A1 cells assessed as dimer to monomer peptide ratio at 100 uM after 5 hrs at 4 degC by HPLC analysis; type: ADME, cell-based; conditions: j774.a1, 5 h; summary of the method: as §1
J774.A1 [16] = assay: Drug uptake in mouse J774A1 cells assessed as dimer to monomer peptide ratio at 100 uM after 5 hrs at 37 degC by HPLC analysis; type: ADME, cell-based; conditions: j774.a1, 5 h; summary of the method: as §1
Salmonella typhimurium [17] = assay: Antibacterial activity against 1 MOI Salmonella enterica subsp. enterica serovar Typhimurium infected in mouse J774A1 cells assessed as fold reduction in bacterial growth at 100 uM after 12 hrs; type: functional, J774.A1
[18] = Cytotoxicity against mouse J774A1 cells assessed as live cells at 100 uM by calcein AM assay; type: cell-based, J774.A1; conditions: read-out: Activity; summary of the method: as §3
J774.A1 [19] = assay: Drug uptake in mouse J774A1 cells assessed as total peptide concentration at 150 uM after 5 hrs at 4 degC by HPLC analysis; type: ADME, cell-based; conditions: j774.a1, 5 h; summary of the method: as §6
J774.A1 [20] = assay: Drug uptake in mouse J774A.1 cells assessed as dimer to monomer peptide ratio at 100 uM after 24 hrs at 4 degC by HPLC analysis; conditions: J774A.1, 24 h
J774.A1 [21] = assay: Drug uptake in mouse J774A1 cells at 10 uM after 4 hrs at 4 degC by confocal laser microscopy; type: ADME, cell-based; conditions: j774.a1, 4 h; summary of the method: as §4
[22] = Drug uptake in mouse peritoneal macrophages assessed as total peptide concentration at 50 uM after 24 hrs at 37 degC by HPLC analysis; type: ADME, cell-based; conditions: peritoneal macrophage cell; summary of the method: as §7

`N=C(N)NCCC[C@@H](NC(=O)[C@@H](CS)NC(=O)[C@@H](Cc1ccc(O)cc1)NC(=O)[C@@H](Cc1c[nH]c2ccccc12)NC(=O)[C@@H](CCCNC(=N)N)NC(=O)[C@H](N)Cc1c[nH]c2ccccc12)C(=O)O` gave a Ratio (J774.A1 [1]) of 2.9, a Ratio (J774.A1 [2]) of 2.1 and a cytotoxicity at 24 h, 100 µM [3] of 17.3%. For the same molecule, the Activity (Salmonella typhimurium [4]) was 2.8%, the viability at 150 µM [5] was 87.9% and the Drug uptake (J774.A1 [6]) was “Active”. The Ratio (J774.A1 [7]) was 11, the Activity (Salmonella typhimurium [8]) was “Dose-dependent effect” and the Drug uptake (J774.A1 [9]) was 1.4 mM. For the same molecule, the Activity (Salmonella typhimurium [10]) was 16.5%, the Activity (J774.A1 [11]) was 4.3% and the Activity [12] was 3.2%. The Drug uptake [13] was 7.4 mM, the Activity (Salmonella typhimurium [14]) was 72.3% and the Ratio (J774.A1 [15]) was 2.7. For the same molecule, the Ratio (J774.A1 [16]) was 2.6, the fold change (FC) (Salmonella typhimurium [17]) was < 50 and the viability at 100 µM [18] was 58.9%. For the same molecule, the Drug uptake (J774.A1 [19]) was 15.8 mM, the Ratio (J774.A1 [20]) was 11.5 and the Drug uptake (J774.A1 [21]) was “Not Active”. The Drug uptake [22] was 2.5 mM.
